# ChEMBL document CHEMBL2029239, “Identification, design and biological evaluation of bisaryl quinolones targeting Plasmodium falciparum type II NADH:quinone oxidoreductase (PfNDH2)” (J Med Chem, 2012)
# pIC50: −log10 of the molar value.
# How the values were obtained:
# [1] = system: Plasmodium berghei; experiment: Antimalarial activity against Plasmodium berghei infected in CD1 mouse assessed as decrease in parasitemia at 20 mg/kg, po administered using Na2CO3 vehicle measured on day 4 relative to control; assay type: functional; parameters: scale not given: the % may be the effect or the level left
# In short: (§1)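 Peters' standard 4-day suppressive test in male CD-1 mice infected with Plasmodium berghei by intraperitoneal injection. Compound given orally at 20 mg/kg, with 5 mice per group. Read-out is % parasite clearance on day 4. Vehicles were SSV (often as suspensions), DET (fully dissolved) or sodium carbonate solution, as specified in each line.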
# [2] = system: Plasmodium falciparum; experiment: Antimalarial activity against blood stage forms of Plasmodium falciparum 3D7; assay type: functional, organism-based
# [3] = Inhibition of Plasmodium falciparum recombinant NDH2 expressed in Escherichia coli F571 using decyclubiquinone as substrate at 1 min by spectrophotometry
# [4] = system: Plasmodium berghei; experiment: Antimalarial activity against Plasmodium berghei infected in CD1 mouse assessed as decrease in parasitemia at 20 mg/kg, po administered using standard suspension vehicle measured on day 4 relative to control; assay type: functional; parameters: scale not given: the % may be the effect or the level left; in short: as §1
# [5] = system: Plasmodium berghei; experiment: Antimalarial activity against Plasmodium berghei infected in CD1 mouse assessed as decrease in parasitemia at 20 mg/kg, po administered using 5% DMSO and 5% EtOH in tetraglycol vehicle measured on day 4 relative to control; assay type: functional; parameters: scale not given: the % may be the effect or the level left; in short: as §1
# [6] = system: Plasmodium falciparum; experiment: Antimalarial activity against atoquinone-resistant Plasmodium falciparum TM90C2B; assay type: functional, organism-based
# [7] = system: Plasmodium falciparum; experiment: Antimalarial activity against chloroquine-resistant Plasmodium falciparum W2; assay type: functional, organism-based
# [8] = Inhibition of Plasmodium falciparum cytochrome b-c1 complex using decylubiquinol as substrate by spectrophotometry
Compound,pIC50 [2],pIC50 [3],pIC50 [6],further results
Cc1c(-c2ccc(Cc3ccc(OC(F)(F)F)cc3)cc2)nc2cc(Cl)ccc2c1OC(=O)N1CCOCC1,,,,Activity [1]: 100%
O=c1cc(-c2ccc(OC(F)(F)F)cc2)[nH]c2ccccc12,6.17,7.32,,
O=C1C(O)=C([C@H]2CC[C@H](c3ccc(Cl)cc3)CC2)C(=O)c2ccccc21 [ATOVAQUONE],,,,Activity [4]: 100%; Activity [5]: 100%
O=c1cc(-c2ccc(Cc3ccc(OC(F)(F)F)cc3)cc2)[nH]c2cc(O)c(F)cc12,< 6.00,,,
Cc1c(-c2ccc(C(F)(F)F)cc2)[nH]c2ncccc2c1=O,< 6.00,,,
O=c1c(Cl)c(-c2ccc(OC(F)(F)F)cc2)[nH]c2ccccc12,6.29,6.60,,
Cc1c(-c2ccc(Cc3ccc(OC(F)(F)F)cc3)cc2)n(O)c2cc(Cl)ccc2c1=O,6.83,,< 6.00,
COc1cc2[nH]c(-c3ccc(Cc4ccc(OC(F)(F)F)cc4)cc3)cc(=O)c2cc1F,7.41,,,
Cc1c(-c2ccc(Cc3ccc(OC(F)(F)F)cc3)cc2)c(=O)c2ccccc2n1O,6.76,7.87,6.17,
O=c1c(Cl)c(-c2ccc(Cc3ccc(OC(F)(F)F)cc3)cc2)[nH]c2ccccc12,7.72,6.86,6.48,pIC50 [7]: 7.66
Cc1c(-c2ccc(Br)cc2)[nH]c2ncccc2c1=O,< 6.00,,,
Cc1c(-c2ccc(Cc3ccc(OC(F)(F)F)cc3)cc2)[nH]c2cc(F)c(Cl)cc2c1=O,7.15,,,
Cc1c(-c2ccc(Oc3ccc(OCCN4CCOCC4)cc3)cc2)[nH]c2ccccc2c1=O,< 6.00,,,
Cc1c(-c2ccc(Cc3ccc(OC(F)(F)F)cc3)cc2)[nH]c2cc(F)ccc2c1=O,7.16,7.92,6.72,
Cc1[nH]c2ccccc2c(=O)c1-c1ccc(Cc2ccc(OC(F)(F)F)cc2)cc1,7.44,6.31,,pIC50 [7]: 7.38
CCOC(=O)Oc1c(C)c(-c2ccc(Oc3ccc(OC(F)(F)F)cc3)cc2)nc2ccccc12,7.22,,6.39,
Cc1c(-c2ccc(Cc3ccc(F)cc3)cc2)[nH]c2ncccc2c1=O,6.30,,,
Cc1c(-c2ccc(Cc3ccc(OC(F)(F)F)cc3)cc2F)[nH]c2cc(Cl)ccc2c1=O,7.52,,,
Cc1c(-c2ccc(Cc3ccc(OC(F)(F)F)cc3)cc2)[nH]c2cc(F)c(F)cc2c1=O,7.62,7.51,6.68,
Cc1c(-c2ccc(Cc3ccccc3)cc2)[nH]c2ccccc2c1=O,6.97,7.56,6.38,
Cc1c(-c2ccc(Cc3ccc(F)cc3)cc2)[nH]c2ccccc2c1=O,7.08,> 9.00,6.56,pIC50 [8]: 7.59
O=c1cc(-c2ccc(Cc3ccc(OC(F)(F)F)cc3)cc2)[nH]c2cc(Cl)c(Cl)cc12,7.55,6.76,,
O=c1cc(-c2ccc(Cc3ccc(OC(F)(F)F)cc3)cc2)[nH]c2cc(N3CCNCC3)ccc12,6.35,,,

Compound,pIC50 [2],pIC50 [3],pIC50 [6],further results
CCOC(=O)Oc1c(C)c(-c2ccc(Cc3ccc(OC(F)(F)F)cc3)cc2)nc2ccccc12,7.57,,8.17,
COc1ccc(Cc2ccc(-c3[nH]c4ccccc4c(=O)c3C)cc2)cc1,7.43,6.95,6.24,
Cc1c(-c2ccc(Cc3ccc(OC(F)(F)F)cc3)cc2)[nH]c2ccc(O)cc2c1=O,6.33,,,
O=c1c(-c2ccc(Oc3ccc(OC(F)(F)F)cc3)cc2)c[nH]c2ccccc12,6.10,,,
Cc1c(-c2ccc(Cc3ccc(OC(F)(F)F)cc3)cc2)n(O)c2ccccc2c1=O,7.66,7.26,6.66,pIC50 [7]: 8.10
CCOC(=O)c1c(-c2ccc(Cc3ccc(OC(F)(F)F)cc3)cc2)[nH]c2cc(Cl)ccc2c1=O,7.59,,7.04,
Cc1c(-c2ccc(Oc3ccc(OC(F)(F)F)cc3)cc2)n(O)c2ccccc2c1=O,7.46,6.97,6.25,
CCOC(=O)c1c(-c2ccc(Cc3ccc(OC(F)(F)F)cc3)cc2)[nH]c2ccccc2c1=O,7.40,6.57,5.85,
Cc1c(-c2ccc(Oc3cccc(OCCN4CCOCC4)c3)cc2)[nH]c2ccccc2c1=O,6.14,,,
Cc1c(-c2cccc(Cc3ccc(OC(F)(F)F)cc3)c2)[nH]c2ccccc2c1=O,7.59,7.30,7.19,pIC50 [8]: 6.66
Cc1c(-c2ccc(Cc3ccc(OC(F)(F)F)cc3)cc2)[nH]c2cc(C(F)(F)F)ccc2c1=O,6.67,,,
COc1ccc2c(=O)c(C)c(-c3ccc(Cc4ccc(OC(F)(F)F)cc4)cc3)[nH]c2c1,8.10,,,pIC50 [7]: 7.89
COC(=O)c1ccc(Cc2ccc(-c3cc(=O)c4ccccc4[nH]3)cc2)cc1,6.57,7.72,,
O=c1c(CO)c(-c2ccc(Oc3ccc(OC(F)(F)F)cc3)cc2)[nH]c2cc(Cl)ccc12,6.70,,,
Cc1c(-c2ccc(Cc3ccc(OC(F)(F)F)cc3)cc2)[nH]c2cc(O)ccc2c1=O,6.86,,,
COc1ccc(-c2[nH]c3ncccc3c(=O)c2C)cc1,< 6.00,,,
Cc1c(-c2ccc(Cc3ccc(OC(F)(F)F)cc3)cc2)[nH]c2c(O)cccc2c1=O,6.09,,,
CCOC(=O)Oc1c(-c2ccc(Cc3ccc(OC(F)(F)F)cc3)cc2)c(C)nc2ccccc12,7.57,,6.65,
O=c1cc(-c2ccc(Cc3ccc(OC(F)(F)F)cc3)cc2)[nH]c2ccccc12,7.32,8.21,6.60,pIC50 [8]: 7.86; pIC50 [7]: 7.44
Cc1c(-c2cccc(Cc3ccc(OC(F)(F)F)cc3)c2)[nH]c2ccc(Cl)cc2c1=O,8.08,,7.51,
Cc1c(-c2ccc(Cc3cccc(OCCN4CCOCC4)c3)cc2)[nH]c2ccccc2c1=O,6.45,6.55,,
COc1cccc2[nH]c(-c3ccc(Cc4ccc(OC(F)(F)F)cc4)cc3)c(C)c(=O)c12,6.18,,,
COc1ccc(-c2cc(=O)c3ccccc3[nH]2)cc1,< 6.00,,,

Compound,pIC50 [2],pIC50 [3],pIC50 [6],further results
O=c1cc(-c2ccc(Cc3ccc(OC(F)(F)F)cc3)cc2)[nH]c2ccc(N3CCNCC3)cc12,6.37,,,
O=c1cc(-c2ccc(Cc3ccc(OC(F)(F)F)cc3)cc2)[nH]c2cc(F)c(F)cc12,7.80,,6.20,
Cc1c(-c2ccc(Cc3ccc(F)cc3)cc2)[nH]c2cc(Cl)ccc2c1=O,,6.71,,
O=c1c(CO)c(-c2ccc(Cc3ccc(OC(F)(F)F)cc3)cc2)[nH]c2cc(Cl)ccc12,7.20,,6.48,
COc1cccc2c(=O)c(C)c(-c3ccc(Cc4ccc(OC(F)(F)F)cc4)cc3)[nH]c12,6.42,,,
O=c1cc(-c2ccc(Cc3ccc(OC(F)(F)F)cc3)cc2)n(O)c2ccccc12,6.58,7.15,6.39,
O=c1cc(-c2ccc(O)cc2)[nH]c2ccccc12,< 6.00,,,
Cc1c(-c2ccc(OC(F)(F)F)cc2)[nH]c2ccccc2c1=O,< 6.00,,,
COc1ccc2[nH]c(-c3ccc(Cc4ccc(OC(F)(F)F)cc4)cc3)c(C)c(=O)c2c1,6.33,,,
Cc1c(-c2ccc(Cc3ccc(OC(F)(F)F)cc3)cc2)[nH]c2ccc(C(F)(F)F)cc2c1=O,6.18,,,
Cc1c(-c2ccc(Oc3ccc(Cl)cc3)cc2)[nH]c2ccccc2c1=O,6.64,7.44,6.10,
Cc1c(-c2ccc(C(F)(F)F)cc2)[nH]c2ccccc2c1=O,6.12,7.05,,
Cc1c(-c2ccc(Cc3ccc(OC(F)(F)F)cc3)cc2)nc2cc(Cl)ccc2c1OP(=O)(O)O,,,,Activity [1]: 100%
Cc1c(-c2ccc(OC(F)(F)F)cc2)[nH]c2ncccc2c1=O,< 6.00,,,
Cc1c(-c2ccc(Cc3ccc(OC(F)(F)F)cc3)cc2)[nH]c2cc(Cl)c(F)cc2c1=O,7.42,,,
Cc1c(-c2ccc(Cc3ccc(OC(F)(F)F)cc3)cc2)[nH]c2ncccc2c1=O,6.39,7.01,5.73,
CC(=O)Oc1cccc2c(=O)c(C)c(-c3ccc(Cc4ccc(OC(F)(F)F)cc4)cc3)[nH]c12,6.39,,,
Cc1c(-c2cccc(Cc3ccc(OC(F)(F)F)cc3)c2)[nH]c2cc(Cl)ccc2c1=O,7.47,,7.03,
O=c1cc(-c2ccc(Cc3ccc(CO)cc3)cc2)[nH]c2ccccc12,< 6.00,,,
O=c1cc(-c2ccc(C(F)(F)F)cc2)[nH]c2ccccc12,6.24,7.28,,
Cc1[nH]c2ccccc2c(=O)c1-c1ccc(Oc2ccc(OC(F)(F)F)cc2)cc1,8.00,6.72,,pIC50 [7]: 7.47
COc1ccc(-c2[nH]c3ccccc3c(=O)c2Cl)cc1,6.25,5.78,,
O=c1c(-c2ccc(Oc3ccc(OC(F)(F)F)cc3)cc2)c(CO)[nH]c2ccccc12,7.04,< 4.25,,
